The text below walks through data of ChEMBL document CHEMBL2150955, “Design, synthesis and evaluation of N-(substituted benzothiazol-2-yl)amides as anticonvulsant and neuroprotective” (Eur J Med Chem, 2012).

Data set [1] relates to Mus musculus. The data set can be described thus: Anticonvulsant activity in ip dosed mouse assessed as compound concentration causing protection against maximal electroshock-induced seizures in half or more test animals after 4 hrs. The format is functional. The settings on record: read-out: MED. In a few lines: (§1)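 Albino mice of either sex (25-30 g), housed under standard conditions with free access to pellet diet and water. Compounds given at 30, 100 and 300 mg/kg (n = 6). MES and scPTZ seizures were read at 0.5 h and 4 h. The value recorded is the minimum dose protecting half or more of the mice; 300 mg/kg is the maximum dose.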

For data set [2], the system named is Mus musculus. The data set can be described thus: Anticonvulsant activity in mouse assessed as protection against maximal electroshock-induced seizures at 300 mg/kg, ip after 0.5 hrs. More on the design: dose 300 mg/kg. The class given is functional, organism-based. In a few lines: as §1
Background: In the maximal electroshock model the usual endpoint is tonic extension of the hind limbs.

Data set [3] has as its system Mus musculus. Briefly: Neurotoxicity in ip dosed mouse assessed as minimal motor impairment after 0.5 hrs by rotarod test. The class given is toxicity, organism-based. Conditions: in vivo. In a few lines:
(§2)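 Albino mice of either sex (25-30 g) received 30, 100 or 300 mg/kg (n = 6). Neurological deficit was assessed on the rotarod at 0.5 h and 4 h. The value recorded is the minimum dose producing neurotoxicity in half or more of the mice; 300 mg/kg is the maximum dose.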
On the technique in general: In the rotarod test animals must keep their balance on a rotating rod.

In data set [4] the test system is Mus musculus. The data set can be described thus: CNS depressant activity in mouse assessed as immobility time at 100 mg/kg, ip measured 60 mins post dose by porsolt's swimming pool test. The class given is organism-based. More on the design: dose 100 mg/kg, route intraperitoneal. The settings on record: in vivo, 1 h. In a few lines:
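Behavioral depression was measured by Porsolt's swim test in albino mice of either sex. Immobility time (s) was recorded 24 h before as the control and again 60 min after treatment. Values are mean ± SEM of six mice, compared with Student's t test.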

Data set [5] concerns Mus musculus. Briefly: Neurotoxicity in ip dosed mouse assessed as minimal motor impairment after 4 hrs by rotarod test. The class given is toxicity, organism-based. The settings on record: in vivo. In a few lines:
as §2

The test system of data set [6] is Mus musculus. Briefly: Anticonvulsant activity in ip dosed mouse assessed as compound concentration causing protection against subcutaneous pentylenetetrazol-induced seizures in half or more test animals after 4 hrs. The settings on record: read-out: MED. The format is functional. In a few lines:
as §1

Data set [7] has as its system Mus musculus. Briefly: Anticonvulsant activity in mouse assessed as protection against subcutaneous pentylenetetrazol-induced seizures at 300 mg/kg, ip after 0.5 hrs. Further details: dose 300 mg/kg. The format is functional, organism-based. In a few lines: as §1
The test system of data set [8] is Mus musculus. The data set can be described thus: Neurotoxicity in mouse assessed as minimal motor impairment at 300 mg/kg, ip after 4 hrs by rotarod test. The format is toxicity, organism-based. Further details: dose 300 mg/kg, route intraperitoneal. Conditions: in vivo. In a few lines: as §2
Data set [9] deals with Mus musculus. The data set can be described thus: Neurotoxicity in mouse assessed as minimal motor impairment at 300 mg/kg, ip after 0.5 hrs by rotarod test. The class given is toxicity, organism-based. More on the design: dose 300 mg/kg, route intraperitoneal. The settings on record: in vivo. In a few lines: as §2
Data set [10] concerns Mus musculus. The data set can be described thus: Anticonvulsant activity in ip dosed mouse assessed as compound concentration causing protection against maximal electroshock-induced seizures in half or more test animals after 0.5 hrs. The format is functional. The settings on record: read-out: MED. In a few lines:
as §1

Data set [11] relates to Mus musculus. The data set can be described thus: Anticonvulsant activity in mouse assessed as protection against subcutaneous pentylenetetrazol-induced seizures at 300 mg/kg, ip after 4 hrs. Further details: dose 300 mg/kg. The format is functional, organism-based. In a few lines:
as §1

Data set [12] deals with Mus musculus. Briefly: Anticonvulsant activity in ip mouse assessed as protection against subcutaneous pentylenetetrazol-induced seizures. The class given is functional. In a few lines: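 This is the Phase II quantitation in albino mice of either sex (25-30 g). […] TD50 came from the rotarod test, read 30 min after dosing. The protective index is TD50/ED50.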
Data set [13] relates to Mus musculus. Briefly: Anticonvulsant activity in mouse assessed as protection against maximal electroshock-induced seizures at 300 mg/kg, ip after 4 hrs. More on the design: dose 300 mg/kg. The class given is functional, organism-based. In a few lines:
as §1

Data set [14] concerns Mus musculus. Briefly: Anticonvulsant activity in ip dosed mouse assessed as compound concentration causing protection against subcutaneous pentylenetetrazol-induced seizures in half or more test animals after 0.5 hrs. The class given is functional. Conditions: read-out: MED. In a few lines: as §1
Data set [15] relates to Mus musculus. Briefly: Hepatotoxicity in mouse assessed as effect on total protein level at 30 mg/kg/day, po dosed for 2 weeks relative to control. The class given is toxicity, organism-based. Conditions: in vivo, 336 h. More on the design: route oral. In a few lines:
(§3)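 Serum SGOT, SGPT, alkaline phosphatase, total albumin and total protein were measured in treated mice against controls (n = 6). Data were analysed by ANOVA followed by Student's t test.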

The subject of data set [16] is Mus musculus. Briefly: Hepatotoxicity in mouse assessed as effect on SGOT level at 30 mg/kg, po after 2 weeks relative to control. The class given is toxicity, organism-based. Further details: dose 30 mg/kg, route oral. Conditions: in vivo, 336 h. In a few lines:
as §3

Data set [17] deals with Mus musculus. Briefly: Neuroprotective activity in acrylamide-intoxicated mouse assessed as reduction in brain malonaldehyde level at 50 mg/kg, ip dosed 3 days/week for 3 weeks administered 10 mins before acrylamide challenge by TBARS detection assay. The class given is functional, organism-based. More on the design: dose 50 mg/kg. In a few lines: (§4)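 Mice were given acrylamide to induce brain degeneration, with compound administered 10 min before the acrylamide. Brain MDA (lipid peroxidation) and LDH activity were measured against controls. Values are mean ± SEM of six animals, compared with Student's t test.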

The test system of data set [18] is Mus musculus. Briefly: Neuroprotective activity in acrylamide-intoxicated mouse assessed as reduction in brain LDH level at 50 mg/kg, ip dosed 3 days/week for 3 weeks administered 10 mins before acrylamide challenge by spectrophotometry. The format is functional, organism-based. More on the design: dose 50 mg/kg. In a few lines: as §4
For data set [19], the system named is Mus musculus. The data set can be described thus: Hepatotoxicity in mouse assessed as effect on alkaline phosphatase level at 30 mg/kg/day, po dosed for 2 weeks relative to control. The class given is toxicity, organism-based. More on the design: route oral. The settings on record: in vivo, 336 h. In a few lines: as §3
For data set [20], the system named is Mus musculus. The data set can be described thus: Hepatotoxicity in mouse assessed as effect on total albumin level at 30 mg/kg/day, po dosed for 2 weeks relative to control. The format is toxicity, organism-based. More on the design: route oral. The settings on record: in vivo, 336 h. In a few lines: as §3
Data set [21] relates to Mus musculus. The data set can be described thus: Hepatotoxicity in mouse assessed as effect on SGPT level at 30 mg/kg/day, po dosed for 2 weeks relative to control. The format is toxicity, organism-based. More on the design: route oral. The settings on record: in vivo, 336 h. In a few lines: as §3

Molecules are shown by their SMILES. Active and inactive are the calls of the source. The rule behind the calls is not given here.

For `O=C(Nc1nc2ccc(F)cc2s1)c1ccccc1C(=O)c1ccccc1`, the minimal effective dose in the data set with Mus musculus [1] was 100 mg/kg; with Mus musculus [6], 300 mg/kg. The outcome with Mus musculus [2] and in the data set with Mus musculus [7] was inactive. The MTC in the data set on Mus musculus [3] and with Mus musculus [5] was 300 mg/kg throughout. Moreover, the Time in the data set with Mus musculus [4] is reported as 147.3 s.
In the case of `O=C(CCC(=O)c1ccccc1)Nc1nc2cc(Cl)c(F)cc2s1`, the minimal effective dose in the data set on Mus musculus [1] and in the data set with Mus musculus [10] was 300 mg/kg each time. The Activity entry in the data set on Mus musculus [8] and with Mus musculus [9] was “Non-toxic” in each case. In the data set on Mus musculus [4], the Time is listed as 146.6 s. Besides, the result in the data set on Mus musculus [7] and in the data set with Mus musculus [11] was inactive.
On to `O=C1NC(=O)C(c2ccccc2)(c2ccccc2)N1` [PHENYTOIN], for which the minimal effective dose in the data set on Mus musculus [1] and in the data set on Mus musculus [10] was 30 mg/kg each time. In addition, in the data set on Mus musculus [12], the 50% effective dose (ED50) (as a rule, the dose that gives a 50% effect, or the effect in half of the subjects) was above 300 mg/kg. The MTC in the data set on Mus musculus [3] and in the data set on Mus musculus [5] was 100 mg/kg throughout. Also, the result with Mus musculus [7] and with Mus musculus [11] was inactive.
Regarding `O=C(CCC(=O)c1ccccc1)Nc1nc2ccc([N+](=O)[O-])cc2s1`, the Activity entry with Mus musculus [9] is “Non-toxic”. In the data set with Mus musculus [4], the Time worked out at 166.1 s. For the same molecule, the MTC with Mus musculus [5] worked out at 300 mg/kg. The outcome with Mus musculus [7], with Mus musculus [11] and with Mus musculus [13] was inactive. Moreover, the minimal effective dose with Mus musculus [10] was 300 mg/kg.
As for `O=C(CCC(=O)c1ccccc1)Nc1nc2ccc(F)cc2s1`, the minimal effective dose with Mus musculus [1] came out at 300 mg/kg. Moreover, the outcome in the data set with Mus musculus [2], in the data set with Mus musculus [7] and in the data set with Mus musculus [11] was inactive. In addition, the Activity entry in the data set on Mus musculus [8] and in the data set with Mus musculus [9] was “Non-toxic” in each case. The Time in the data set on Mus musculus [4] is reported as 160 s.
As to `COc1ccc2nc(NC(=O)c3ccccc3C(=O)c3ccccc3)sc2c1`, the figures for the minimal effective dose in the data set on Mus musculus [1], in the data set on Mus musculus [14] and in the data set with Mus musculus [6] were 100 mg/kg, 300 mg/kg and 300 mg/kg, respectively. For the same molecule, in the data set on Mus musculus [2], the result was inactive. Further, the Activity result with Mus musculus [8] and in the data set on Mus musculus [9] was “Non-toxic” throughout. Further, the Time in the data set on Mus musculus [4] is 177 s.
On to `O=C(Nc1nc2ccc([N+](=O)[O-])cc2s1)c1ccccc1C(=O)c1ccccc1`, for which the MTC in the data set with Mus musculus [3] and in the data set with Mus musculus [5] was 300 mg/kg each time. Besides, the Time with Mus musculus [4] amounted to 154.3 s. The outcome in the data set on Mus musculus [7], with Mus musculus [11] and in the data set with Mus musculus [13] was inactive. The minimal effective dose in the data set on Mus musculus [10] was determined as 300 mg/kg.
Turning to `O=C(Nc1nc2ccc(Br)cc2s1)c1ccccc1C(=O)c1ccccc1`, the MTC with Mus musculus [3] and in the data set on Mus musculus [5] was 300 mg/kg each time. The Time with Mus musculus [4] is 179.1 s. Also, the outcome in the data set with Mus musculus [7], with Mus musculus [11] and with Mus musculus [13] was inactive. Moreover, the minimal effective dose with Mus musculus [10] was determined as 300 mg/kg.
In the case of `O=C(CCC(=O)c1ccccc1)Nc1nc2ccc(Cl)cc2s1`, the minimal effective dose in the data set with Mus musculus [1], with Mus musculus [14], with Mus musculus [6] and with Mus musculus [10] was 300 mg/kg throughout. Also, the Activity entry with Mus musculus [8], with Mus musculus [9], in the data set with Mus musculus [15], in the data set with Mus musculus [16], in the data set with Mus musculus [19] and with Mus musculus [20] was “Non-toxic” throughout. For the same molecule, the Activity entry with Mus musculus [21] is listed as “Non-toxic”. The Time in the data set on Mus musculus [4] is 134.5 s. Moreover, the result with Mus musculus [17] and in the data set on Mus musculus [18] was Active.
